# In publication PMC3121894 (Journal of molecular biology, 2011):
# Where two headings read alike, the source gives them in different places. Where a SMILES comes first, the peptide text is derived from it. The star is where a group is joined. 5FAM = O=C1OC2(c3ccc(O)cc3Oc3cc(O)ccc32)c2ccc(C(=O)*)cc21
# Columns and labels:
# SRPK1(ΔN) [1] = assay: Steady-state kinetic phosphorylation assay, SRPK1; type: biochemical; details: for Km: substrate SRSF1, pH 7.4, 23° C
# In short: (§1)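 His6-tagged kinase (full length, N-terminal deletion, or SID deletion with RRQ linker) from E. coli BL21(DE3), Ni-purified; refolded His6-SRSF1 substrate. Reaction: 50 mM MOPS pH 7.4, 10 mM Mg2+, 1 mg/mL BSA, 23 °C, started with 100 μM 32P-ATP (600-1000 cpm/pmol). Quenched in SDS loading buffer; bands excised and counted. Initial velocities vs total SRSF1 or ATP fit to Michaelis-Menten; kcat = Vmax/total enzyme.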
# SRPK1 [2] = biological target: T1, SRPK1 (Homo sapiens, UniProt Q96SB4); assay: Steady-state kinetic phosphorylation assay, SRPK1; type: biochemical
# In short: as §1
# SRPK1(ΔS) [3] = assay: Steady-state kinetic phosphorylation assay, SRPK1; type: biochemical; details: for Km: substrate SRSF1, pH 7.4, 23° C
# In short: as §1
# SRPK1 [4] = biological target: T1, SRPK1; assay: Fluorescent Arg-Ser peptide binding, SRPK1; details: for fluorescence emission change: addition of SRPK1 (25, 50, 75 nM) to 10 nM peptide
# SRPK1(ΔN) [5] = assay: Fluorescent Arg-Ser peptide binding, SRPK1; details: removal of the N-terminus; both peptides
# SRPK1 [6] = biological target: T1, SRPK1; type: biochemical; details: steady-state kinetic studies; data not shown
# [7] = biological target: SRPK1(ΔN), SRPK1 lacking the full-length N-terminus; assay: kinetic competition assay
# [8] = biological target: SRPK1 (SR-specific protein kinase 1), full-length wild type (UniProt Q96SB4); assay: kinetic competition assay
# [9] = biological target: SRPK1(ΔS), SRPK1 lacking the spacer insert domain (SID); assay: kinetic competition assay
# SRPK1 [10] = biological target: T1, SRPK1; assay: Single turnover phosphorylation, SRPK1; type: biochemical
# SRPK1(ΔS) [11] = assay: Competition assay; type: biochemical; details: removal of the SID
# SRPK1 [12] = biological target: T1, SRPK1; details: cited from earlier work
# SRPK1(ΔS) [13] = assay: Single turnover phosphorylation, SRPK1; type: biochemical
# SRPK1 [14] = biological target: T1, SRPK1; details: SRPK1 complex with SRSF1; ref [15]; [18]; cited from earlier work
# SRPK1(ΔN) [15] = assay: Competition assay; type: biochemical; details: removal of the N-terminus; wt-SRSF1
# Target sequence in this assay (Q96SB4 76-655 limits assumed, stated change not applied): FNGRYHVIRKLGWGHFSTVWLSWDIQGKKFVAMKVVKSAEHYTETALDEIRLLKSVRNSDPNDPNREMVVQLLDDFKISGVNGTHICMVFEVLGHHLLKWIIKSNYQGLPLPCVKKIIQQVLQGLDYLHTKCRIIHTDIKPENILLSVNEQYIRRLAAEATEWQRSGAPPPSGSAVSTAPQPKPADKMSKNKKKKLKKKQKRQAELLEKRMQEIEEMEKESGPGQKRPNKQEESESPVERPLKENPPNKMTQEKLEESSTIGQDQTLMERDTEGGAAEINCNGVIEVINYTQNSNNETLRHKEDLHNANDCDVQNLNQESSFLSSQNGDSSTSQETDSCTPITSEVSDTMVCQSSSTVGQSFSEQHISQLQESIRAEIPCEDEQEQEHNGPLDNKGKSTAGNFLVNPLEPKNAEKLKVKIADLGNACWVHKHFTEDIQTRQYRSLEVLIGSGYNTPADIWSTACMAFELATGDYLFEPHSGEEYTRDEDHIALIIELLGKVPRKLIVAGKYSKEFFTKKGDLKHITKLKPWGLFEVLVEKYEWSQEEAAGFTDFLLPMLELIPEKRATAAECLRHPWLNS
# [16] = SRPK1 2 μM, SRSF1 100 nM, ^32P-ATP start, double exponential fit
# [17] = SRPK1 2 μM, SRSF1 100 nM, double exponential fit
# [18] = wild-type kinase, single turnover
# T1 sequence (Q96SB4 whole entry, species assumed): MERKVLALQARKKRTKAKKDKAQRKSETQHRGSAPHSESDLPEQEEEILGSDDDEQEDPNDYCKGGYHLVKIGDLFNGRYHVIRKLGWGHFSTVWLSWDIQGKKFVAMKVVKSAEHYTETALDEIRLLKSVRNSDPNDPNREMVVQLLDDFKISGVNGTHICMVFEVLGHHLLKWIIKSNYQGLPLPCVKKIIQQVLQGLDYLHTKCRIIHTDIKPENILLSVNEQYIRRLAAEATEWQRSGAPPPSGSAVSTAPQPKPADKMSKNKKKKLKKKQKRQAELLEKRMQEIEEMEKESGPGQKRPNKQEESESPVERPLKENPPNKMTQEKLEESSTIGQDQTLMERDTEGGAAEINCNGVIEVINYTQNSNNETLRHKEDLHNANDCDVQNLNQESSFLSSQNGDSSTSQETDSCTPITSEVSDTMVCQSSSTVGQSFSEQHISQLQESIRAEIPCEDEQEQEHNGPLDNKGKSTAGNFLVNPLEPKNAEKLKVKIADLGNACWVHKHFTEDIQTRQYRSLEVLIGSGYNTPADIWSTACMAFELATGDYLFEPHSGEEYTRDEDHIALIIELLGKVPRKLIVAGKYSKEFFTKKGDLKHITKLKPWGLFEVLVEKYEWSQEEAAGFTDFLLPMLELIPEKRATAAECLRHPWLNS
# Sequence of SRPK1 (SR-specific protein kinase 1), full-length wild type (Q96SB4 whole entry, the tested form may be a part): as the sequence (Q96SB4 whole entry, species assumed) above
# Sequence of SRPK1(ΔN), SRPK1 lacking the full-length N-terminus (Q96SB4 71-655, stated change not applied): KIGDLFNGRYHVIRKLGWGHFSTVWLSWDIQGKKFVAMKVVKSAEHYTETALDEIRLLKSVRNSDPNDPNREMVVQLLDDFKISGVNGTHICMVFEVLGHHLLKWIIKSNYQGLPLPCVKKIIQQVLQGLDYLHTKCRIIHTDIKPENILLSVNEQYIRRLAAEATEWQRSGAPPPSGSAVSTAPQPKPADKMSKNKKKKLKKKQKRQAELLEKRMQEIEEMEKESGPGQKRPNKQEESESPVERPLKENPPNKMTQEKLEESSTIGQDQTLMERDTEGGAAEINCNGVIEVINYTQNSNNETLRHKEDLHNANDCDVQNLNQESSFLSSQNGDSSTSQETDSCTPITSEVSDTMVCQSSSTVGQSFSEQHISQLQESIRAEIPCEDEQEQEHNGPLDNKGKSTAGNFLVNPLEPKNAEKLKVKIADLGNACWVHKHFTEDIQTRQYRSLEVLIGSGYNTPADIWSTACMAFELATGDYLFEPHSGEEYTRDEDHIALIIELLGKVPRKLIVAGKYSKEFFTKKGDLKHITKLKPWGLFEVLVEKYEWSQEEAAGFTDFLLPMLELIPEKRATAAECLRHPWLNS
molecule,measurement,setting,value
"Nc1ncnc2c1ncn2[C@@H]1O[C@H](COP(=O)(O)OP(=O)(O)OP(=O)(O)O)[C@@H](O)[C@H]1O [ATP, reference compound]","increase of Km,ATP",SRPK1(ΔN) [1]; N-terminal deletion versus SRPK1,2-5 fold
same,Km,"SRPK1(ΔN) [1]; read-out: Km,ATP (Km for ATP), SRPK1(ΔN)",9 ± 2 µM
same,Km,"SRPK1 [2]; read-out: Km,ATP (Km for ATP), substrate SRSF1, pH 7.4, 23° C",5 ± 0.5 µM
same,"increase of Km,ATP",SRPK1(ΔS) [3]; SID deletion versus SRPK1,2-5 fold
same,Km,"SRPK1(ΔS) [3]; read-out: Km,ATP (Km for ATP), SRPK1(ΔS)",28 ± 7 µM
N=C(N)NCCC[C@H](NC(=O)c1ccc2c(c1)C(=O)OC21c2ccc(O)cc2Oc2cc(O)ccc21)C(=O)N[C@@H](CO)C(=O)N[C@@H](CCCNC(=N)N)C(=O)N[C@@H](CO)C(=O)N[C@@H](CCCNC(=N)N)C(=O)N[C@@H](CO)C(=O)N[C@@H](CCCNC(=N)N)C(=O)N[C@@H](CO)C(=O)N[C@@H](CCCNC(=N)N)C(=O)N[C@@H](CO)C(=O)N[C@@H](CCCNC(=N)N)C(=O)N[C@@H](CO)C(=O)N[C@@H](CCCNC(=N)N)C(=O)N[C@@H](CO)C(=O)N[C@@H](CCCNC(=N)N)C(=O)N[C@@H](CO)C(=O)O [Fl-(RS)8] (5FAM-RSRSRSRSRSRSRSRS-OH; N-terminus and C-terminus assumed),fluorescence emission change,SRPK1 [4],increases in the fluorescence emission spectra
N=C(N)NCCC[C@H](NC(=O)c1ccc2c(c1)C(=O)OC21c2ccc(O)cc2Oc2cc(O)ccc21)C(=O)N[C@@H](CO)C(=O)N[C@@H](CCCNC(=N)N)C(=O)N[C@@H](CO)C(=O)N[C@@H](CCCNC(=N)N)C(=O)N[C@@H](CO)C(=O)N[C@@H](CCCNC(=N)N)C(=O)N[C@@H](CO)C(=O)N[C@@H](CCCNC(=N)N)C(=O)N[C@@H](CO)C(=O)N[C@@H](CCCNC(=N)N)C(=O)N[C@@H](CO)C(=O)N[C@@H](CCCNC(=N)N)C(=O)N[C@@H](CO)C(=O)N[C@@H](CCCNC(=N)N)C(=O)N[C@@H](CO)C(=O)N[C@@H](CCCNC(=N)N)C(=O)N[C@@H](CO)C(=O)N[C@@H](CCCNC(=N)N)C(=O)N[C@@H](CO)C(=O)N[C@@H](CCCNC(=N)N)C(=O)N[C@@H](CO)C(=O)N[C@@H](CCCNC(=N)N)C(=O)N[C@@H](CO)C(=O)N[C@@H](CCCNC(=N)N)C(=O)N[C@@H](CO)C(=O)N[C@@H](CCCNC(=N)N)C(=O)N[C@@H](CO)C(=O)N[C@@H](CCCNC(=N)N)C(=O)N[C@@H](CO)C(=O)N[C@@H](CCCNC(=N)N)C(=O)N[C@@H](CO)C(=O)O [Fl-(RS)16] (5FAM-RSRSRSRSRSRSRSRSRSRSRSRSRSRSRSRS-OH; N-terminus and C-terminus assumed),reduction of peptide binding affinity,SRPK1(ΔN) [5],about 15 fold
same,inhibition of SRSF1 phosphorylation,SRPK1 [6],competitively inhibits SRSF1 phosphorylation
same,fluorescence emission change,SRPK1 [4],increases in the fluorescence emission spectra
same,affinity of 32-residue peptide compared to the 16-residue peptide,"SRPK1 [4]; in all cases (SRPK1, SRPK1(ΔN), SRPK1(ΔS))",either equivalent or a 2-fold greater affinity
RS domain of SRSF1 (domain or fragment),Ki,[7],830 nM
same,Ki,[8],150 nM
same,Ki,[9],140 nM
"SRSF1: human alternative splicing factor or ASF/SF2; prototype SR protein, SRPK1 substrate","rate constant, fast phase",SRPK1 [10]; [16],6 min⁻¹
same,"rate constant, slow phase",SRPK1 [10]; [16],0.2 min⁻¹
same,"amplitude, fast phase",SRPK1 [10]; [17],12 sites
same,"amplitude, slow phase",SRPK1 [10]; [17],3 sites
same,extent of phosphorylation,"SRPK1 [10]; SRPK1, single turnover",approx. 15 sites
same,time to completion of fast phase,SRPK1 [10]; [18],1 to 2 min
same,time to completion of slower phase,SRPK1 [10]; [18],20 to 30 min
same,effect of SID removal on KI / binding affinity,SRPK1(ΔS) [11],no effect
same,"increase of Km,SR",SRPK1(ΔN) [1]; SRPK1(ΔN) versus SRPK1,3 fold
same,lowering of turnover (kcat),SRPK1(ΔN) [1]; SRPK1(ΔN) versus SRPK1,about 5 fold
same,kcat,"SRPK1(ΔN) [1]; SRPK1(ΔN), 50 mM MOPS pH 7.4, 10 mM Mg^2+, 1 mg/mL BSA, ^32P-ATP, 23° C, Michaelis-Menten fit",0.108 ± 0.015 s⁻¹
same,"enhancement of catalysis by N-terminus (kcat/Km,SR)",SRPK1(ΔN) [1]; SRPK1 versus SRPK1(ΔN),about 20 fold
same,Km,"SRPK1(ΔN) [1]; read-out: Km,SR (Km for SRSF1), SRPK1(ΔN)",0.63 ± 0.07 µM
same,kcat,"SRPK1 [2]; 50 mM MOPS pH 7.4, 10 mM Mg^2+, 1 mg/mL BSA, ^32P-ATP, 23° C, Michaelis-Menten fit",0.5 ± 0.033 s⁻¹
same,Km,"SRPK1 [2]; read-out: Km,SR (Km for SRSF1), substrate SRSF1, pH 7.4, 23° C",0.12 ± 0.02 µM
same,serines rapidly phosphorylated in RS1,"SRPK1 [12]; SRSF1, SRPK1, strict C-to-N-terminal direction, ref [7], [10]",10-12 serines
same,additional serines slowly modified in RS2,"SRPK1 [12]; SRSF1, SRPK1, shown previously, ref none printed in this sentence",about 3 serines
same,"effect of insert (SID) on Km,SR",SRPK1(ΔS) [3]; SRPK1(ΔS) versus SRPK1,no effect
same,lowering of turnover (kcat),SRPK1(ΔS) [3]; SRPK1(ΔS) versus SRPK1,about 5 fold
same,kcat,"SRPK1(ΔS) [3]; SRPK1(ΔS), 50 mM MOPS pH 7.4, 10 mM Mg^2+, 1 mg/mL BSA, ^32P-ATP, 23° C, Michaelis-Menten fit",0.0733 ± 0.0067 s⁻¹
same,"enhancement of catalysis by insert (kcat/Km,SR)",SRPK1(ΔS) [3]; SRPK1 versus SRPK1(ΔS),about 5 fold
same,Km,"SRPK1(ΔS) [3]; read-out: Km,SR (Km for SRSF1), SRPK1(ΔS)",0.12 ± 0.02 µM
same,extent of phosphorylation,SRPK1(ΔS) [13],approx 13 sites
same,Kd,SRPK1 [14],20 to 50 nM
same,decrease of SR protein binding affinity (KI),SRPK1(ΔN) [15],2-3 fold
